According to ChEMBL document CHEMBL3758079, “Design, synthesis and biological evaluation of chalconyl blended triazole allied organosilatranes as giardicidal and trichomonacidal agents” (Eur J Med Chem, 2016):

Columns and labels:
Giardia intestinalis = experiment: Antiparasitic activity against Giardia lamblia Portland 1 after 48 hrs by MTT assay; format: functional, organism-based; conditions: Giardia duodenalis, Portland 1, 48 h
Procedure, shortened: (§1)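 Trophozoite cultures grown in 96-well plates at 37 °C for 24 h, then serial two-fold dilutions (0.9-15 μg/cm³) added from DMSO stocks, 0.5% DMSO as 100%-growth control. Incubated 48 h, then MTT 4 h at 37 °C in dark. Dissolved in DMSO, A570 read. IC50 from sigmoid dose-response. Run in duplicate, three independent experiments in triplicate.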

Trichomonas vaginalis = experiment: Antiparasitic activity against Trichomonas vaginalis 162 after 48 hrs by MTT assay; format: functional, organism-based; conditions: Trichomonas vaginalis, 162, 48 h; procedure, shortened: as §1
[1] = Cytotoxicity against HEK293 cells after 18 hrs by MTT assay; format: cell-based; conditions: human
[2] = Cytotoxicity against human HeLa cells after 18 hrs by MTT assay; format: cell-based
Procedure, shortened: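 Cells (5×10^4/well) seeded in RPMI-1640 with 10% FBS, overnight at 37 °C. Compounds added at 100 to 1.56 µM for 18 h at 37 °C. MTT (5 mg/ml in PBS) added for 3-4 h, formazan dissolved in DMSO. CC50 is the concentration giving 50% growth inhibition relative to untreated cells.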

[3] = Selectivity index, ratio of CC50 for HEK293 cells to IC50 for Trichomonas vaginalis 162; format: functional
[4] = Selectivity index, ratio of CC50 for human HeLa cells to IC50 for Trichomonas vaginalis 162; format: functional
[5] = Selectivity index, ratio of CC50 for HEK293 cells to IC50 for Giardia lamblia Portland 1; format: functional
[6] = Selectivity index, ratio of CC50 for human HeLa cells to IC50 for Giardia lamblia Portland 1; format: functional

Row | SMILES | IC50 (Giardia intestinalis) | IC50 (Trichomonas vaginalis) | CC50 at 18 h [1] | CC50 at 18 h [2] | Ratio CC50/IC50 [3] | Ratio CC50/IC50 [4] | Ratio CC50/IC50 [5] | Ratio CC50/IC50 [6]
1 | COc1ccccc1/C=C/C(=O)c1cccc(OCc2cn(CCC[Si]34OCCN(CCO3)CCO4)nn2)c1 | 43.7 µM | 43.1 µM |  |  |  |  |  | 
2 | COc1ccc(/C=C/C(=O)c2ccccc2OCc2cn(CCC[Si]34OCCN(CCO3)CCO4)nn2)c(OC)c1 | 35.4 µM | 22.1 µM |  |  |  |  |  | 
3 | Cc1ccc(/C=C/C(=O)c2ccccc2OCc2cn(CCC[Si]34OCCN(CCO3)CCO4)nn2)cc1 | 48 µM | 50 µM |  |  |  |  |  | 
4 | O=C(/C=C/c1ccc(Cl)cc1)c1ccc(OCc2cn(CCC[Si]34OCCN(CCO3)CCO4)nn2)cc1 | 33.1 µM | 21.9 µM |  |  |  |  |  | 
5 | COc1ccccc1/C=C/C(=O)c1ccccc1OCc1cn(CCC[Si]23OCCN(CCO2)CCO3)nn1 |  | 23.8 µM |  |  |  |  |  | 
6 | COc1ccc(/C=C/C(=O)c2ccccc2OCc2cn(CCC[Si]34OCCN(CCO3)CCO4)nn2)c(OC)c1OC |  | 21.3 µM | 285 µM | 232 µM | 13.39 | 10.92 |  | 
7 | COc1ccc(/C=C/C(=O)c2ccc(OCc3cn(CCC[Si]45OCCN(CCO4)CCO5)nn3)cc2)cc1 | 54.9 µM | 21.6 µM |  |  |  |  |  | 
8 | O=C(/C=C/c1ccccc1)c1ccc(OCc2cn(CCC[Si]34OCCN(CCO3)CCO4)nn2)cc1 | 59.7 µM | 27.2 µM |  |  |  |  |  | 
9 | COc1ccc(/C=C/C(=O)c2cccc(OCc3cn(CCC[Si]45OCCN(CCO4)CCO5)nn3)c2)c(OC)c1 | 43.9 µM | 43.8 µM |  |  |  |  |  | 
10 | O=C(/C=C/c1ccccc1)c1cccc(OCc2cn(CCC[Si]34OCCN(CCO3)CCO4)nn2)c1 | 81 µM | 65.6 µM |  |  |  |  |  | 
11 | O=C(/C=C/c1ccc(Cl)cc1)c1cccc(OCc2cn(CCC[Si]34OCCN(CCO3)CCO4)nn2)c1 | 78.5 µM | 55.7 µM |  |  |  |  |  | 
12 | Cc1ccc(/C=C/C(=O)c2ccc(OCc3cn(CCC[Si]45OCCN(CCO4)CCO5)nn3)cc2)cc1 | 33.2 µM | 24.8 µM | 198 µM | 189 µM | 7.97 | 7.61 | 5.95 | 5.68
13 | COc1ccc(/C=C/C(=O)c2ccccc2OCc2cn(CCC[Si]34OCCN(CCO3)CCO4)nn2)cc1 | 32.2 µM | 26.7 µM |  |  |  |  |  | 
14 | COc1ccc(/C=C/C(=O)c2ccc(OCc3cn(CCC[Si]45OCCN(CCO4)CCO5)nn3)cc2)c(OC)c1OC | 30.2 µM | 18.2 µM | 270 µM | 227 µM | 14.78 | 12.46 | 8.94 | 7.53
15 | COc1ccc(/C=C/C(=O)c2cccc(OCc3cn(CCC[Si]45OCCN(CCO4)CCO5)nn3)c2)c(OC)c1OC | 19.6 µM | 42.1 µM | 328 µM | 340 µM | 7.79 | 8.07 | 16.74 | 17.36
16 | COc1ccccc1/C=C/C(=O)c1ccc(OCc2cn(CCC[Si]34OCCN(CCO3)CCO4)nn2)cc1 | 40.9 µM | 22.7 µM |  |  |  |  |  | 
17 | COc1ccc(/C=C/C(=O)c2cccc(OCc3cn(CCC[Si]45OCCN(CCO4)CCO5)nn3)c2)cc1 |  | 30.3 µM | 267 µM | 203 µM | 8.81 | 6.7 |  | 
18 | Cc1ccc(/C=C/C(=O)c2cccc(OCc3cn(CCC[Si]45OCCN(CCO4)CCO5)nn3)c2)cc1 | 131 µM | 101 µM |  |  |  |  |  | 
19 | O=C(/C=C/c1ccc(Cl)cc1)c1ccccc1OCc1cn(CCC[Si]23OCCN(CCO2)CCO3)nn1 | 33.9 µM | 22.3 µM |  |  |  |  |  | 
20 | O=C(/C=C/c1ccccc1)c1ccccc1OCc1cn(CCC[Si]23OCCN(CCO2)CCO3)nn1 | 28.1 µM | 23.3 µM | 208 µM | 238 µM | 8.94 | 10.23 | 7.41 | 8.48
21 | COc1ccc(/C=C/C(=O)c2ccc(OCc3cn(CCC[Si]45OCCN(CCO4)CCO5)nn3)cc2)c(OC)c1 | 31.9 µM | 22.9 µM |  |  |  |  |  | 
22 | Cc1ncc([N+](=O)[O-])n1CCO [METRONIDAZOLE] | 62.5 µM | 55.9 µM |  |  |  |  |  | 
